How the values were obtained:
[1] = target: PAS domain-containing serine/threonine-protein kinase (Homo sapiens) (UniProt Q96RG2); assay: Inhibition of PASK (unknown origin) using [gamma-33P]ATP assessed as residual activity at 3 uM
[2] = target: Serine/threonine-protein kinase Nek3 (Homo sapiens) (UniProt P51956); assay: Inhibition of NEK3 (unknown origin) using [gamma-33P]ATP assessed as residual activity at 3 uM
[3] = target: Serine/threonine-protein kinase 4 (Homo sapiens) (UniProt Q13043); assay: Inhibition of MST1 (unknown origin) using [gamma-33P]ATP assessed as residual activity at 3 uM
[4] = target: Ribosomal protein S6 kinase alpha-4 (Homo sapiens) (UniProt O75676); assay: Inhibition of MSK2 (unknown origin) using [gamma-33P]ATP assessed as residual activity at 3 uM
[5] = target: Maternal embryonic leucine zipper kinase (Homo sapiens) (UniProt Q14680); assay: Inhibition of MELK (unknown origin) using [gamma-33P]ATP assessed as residual activity at 3 uM
How it was run: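 Contract radiometric panel screen of 288 kinases (261 wild-type, 27 mutant). Inhibition was read by [gamma-33P]ATP radioactivity incorporation.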

[6] = target: Cyclin-dependent kinase 5/CDK5 activator 1 (Homo sapiens) (UniProt Q00535+Q15078); assay: Inhibition of CDK5/p35 (unknown origin) using [gamma-33P]ATP assessed as residual activity at 3 uM; format: protein-complex assay
Cyclin-dependent kinase 5/CDK5 activator 1 (Homo sapiens), sequence (Q00535 whole entry): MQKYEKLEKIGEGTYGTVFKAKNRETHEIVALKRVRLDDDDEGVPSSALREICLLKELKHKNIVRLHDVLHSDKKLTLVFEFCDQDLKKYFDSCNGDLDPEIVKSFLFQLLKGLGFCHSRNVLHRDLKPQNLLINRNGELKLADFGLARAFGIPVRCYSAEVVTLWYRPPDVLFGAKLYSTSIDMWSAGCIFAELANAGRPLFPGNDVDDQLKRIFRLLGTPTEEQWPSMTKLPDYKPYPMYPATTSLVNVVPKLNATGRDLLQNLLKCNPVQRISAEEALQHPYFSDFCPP
Cyclin-dependent kinase 5/CDK5 activator 1 (Homo sapiens), sequence (Q15078 99-307 partner limits assumed): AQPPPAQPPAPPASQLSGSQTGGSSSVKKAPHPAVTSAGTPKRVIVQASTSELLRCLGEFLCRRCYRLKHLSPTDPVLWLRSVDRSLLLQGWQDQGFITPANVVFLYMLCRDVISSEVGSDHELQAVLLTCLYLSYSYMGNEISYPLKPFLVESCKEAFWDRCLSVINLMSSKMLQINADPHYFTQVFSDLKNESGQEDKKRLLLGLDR
How it was run: (§1)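 Radiometric profiling across 288 kinases (261 wild-type, 27 mutant), run as an outsourced service. Inhibition read out as [gamma-33P]ATP incorporation into substrate.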

[7] = target: Cyclin-dependent kinase 2/cyclin A (Homo sapiens) (UniProt P24941+P20248+P78396); assay: Inhibition of CDK2/cyclinA (unknown origin) using [gamma-33P]ATP assessed as residual activity at 3 uM; format: protein-complex assay; how it was run: as §1
[8] = target: Calcium/calmodulin-dependent protein kinase kinase 2 (Homo sapiens) (UniProt Q96RR4); assay: Inhibition of CAMKK2 (unknown origin) using [gamma-33P]ATP assessed as residual activity at 3 uM; how it was run: as §1
Calcium/calmodulin-dependent protein kinase kinase 2 (Homo sapiens), sequence (Q96RR4 2-588 limits assumed): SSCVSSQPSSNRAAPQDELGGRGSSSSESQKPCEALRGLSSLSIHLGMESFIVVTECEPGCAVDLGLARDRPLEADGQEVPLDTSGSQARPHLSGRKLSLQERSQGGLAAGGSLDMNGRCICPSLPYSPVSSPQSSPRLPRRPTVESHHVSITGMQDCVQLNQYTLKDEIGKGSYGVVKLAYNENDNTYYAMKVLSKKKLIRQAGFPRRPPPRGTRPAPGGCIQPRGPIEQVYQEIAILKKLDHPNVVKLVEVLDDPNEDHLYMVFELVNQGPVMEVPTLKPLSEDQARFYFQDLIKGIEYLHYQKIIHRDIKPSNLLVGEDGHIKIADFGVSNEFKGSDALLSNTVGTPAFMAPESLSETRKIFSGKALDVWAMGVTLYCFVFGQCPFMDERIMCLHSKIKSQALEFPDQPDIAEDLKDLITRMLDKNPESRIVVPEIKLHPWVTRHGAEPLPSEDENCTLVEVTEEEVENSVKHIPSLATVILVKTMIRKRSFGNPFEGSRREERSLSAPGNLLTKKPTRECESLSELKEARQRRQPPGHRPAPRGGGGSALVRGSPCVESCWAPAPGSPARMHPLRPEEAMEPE

[9] = target: Cytoplasmic tyrosine-protein kinase BMX (Homo sapiens) (UniProt P51813); assay: Inhibition of BMX (unknown origin) using [gamma-33P]ATP assessed as residual activity at 3 uM; how it was run: as §1
[10] = tested on: Receptor-type tyrosine-protein kinase FLT3 (Homo sapiens), P36888 [D835Y]; assay: Inhibition of FLT3 D835Y mutant (unknown origin) using [gamma-33P]ATP assessed as residual activity at 3 uM
How it was run: (§2)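 Radiometric kinase profiling service covering 288 kinases (261 wild-type, 27 mutant). Inhibition was read as incorporation from [γ-³³P]ATP.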

[11] = tested on: Fibroblast growth factor receptor 1 (Homo sapiens), P11362 [V561M]; assay: Inhibition of FGFR1 V561M mutant (unknown origin) using [gamma-33P]ATP assessed as residual activity at 3 uM
Fibroblast growth factor receptor 1 (Homo sapiens), P11362 [V561M], sequence (P11362 whole entry V561M): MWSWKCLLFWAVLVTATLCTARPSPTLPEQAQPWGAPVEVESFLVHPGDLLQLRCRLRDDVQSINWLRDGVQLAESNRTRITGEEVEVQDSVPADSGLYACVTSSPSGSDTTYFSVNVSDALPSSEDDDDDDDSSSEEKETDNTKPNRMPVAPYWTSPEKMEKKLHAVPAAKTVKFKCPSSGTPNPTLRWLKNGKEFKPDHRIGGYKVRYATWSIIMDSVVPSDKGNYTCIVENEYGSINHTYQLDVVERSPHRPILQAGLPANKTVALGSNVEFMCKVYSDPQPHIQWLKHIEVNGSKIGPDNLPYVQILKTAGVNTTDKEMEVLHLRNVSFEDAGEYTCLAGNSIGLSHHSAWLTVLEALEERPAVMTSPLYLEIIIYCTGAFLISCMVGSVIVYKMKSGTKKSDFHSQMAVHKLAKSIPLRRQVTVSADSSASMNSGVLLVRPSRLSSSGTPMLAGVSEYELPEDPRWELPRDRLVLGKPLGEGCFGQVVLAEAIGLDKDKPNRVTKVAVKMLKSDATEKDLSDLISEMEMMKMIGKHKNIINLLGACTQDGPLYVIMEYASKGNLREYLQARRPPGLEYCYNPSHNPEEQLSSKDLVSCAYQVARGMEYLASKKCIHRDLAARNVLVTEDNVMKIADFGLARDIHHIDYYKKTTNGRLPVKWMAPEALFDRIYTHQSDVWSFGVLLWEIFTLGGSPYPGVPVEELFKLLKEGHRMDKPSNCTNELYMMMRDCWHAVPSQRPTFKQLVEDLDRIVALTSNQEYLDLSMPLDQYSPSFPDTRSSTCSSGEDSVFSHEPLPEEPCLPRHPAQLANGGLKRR
How it was run: (§3)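 Reaction Biology HotSpot radiometric profiling panel of 288 kinases (261 wild-type, 27 mutant). Kinase activity was read out by incorporation of [γ-33P]ATP.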

[12] = tested on: Mast/stem cell growth factor receptor Kit (Homo sapiens), P10721 [D816V]; assay: Inhibition of c-Kit D816V mutant (unknown origin) using [gamma-33P]ATP assessed as residual activity at 3 uM
Mast/stem cell growth factor receptor Kit (Homo sapiens), P10721 [D816V], sequence (P10721 whole entry D816V): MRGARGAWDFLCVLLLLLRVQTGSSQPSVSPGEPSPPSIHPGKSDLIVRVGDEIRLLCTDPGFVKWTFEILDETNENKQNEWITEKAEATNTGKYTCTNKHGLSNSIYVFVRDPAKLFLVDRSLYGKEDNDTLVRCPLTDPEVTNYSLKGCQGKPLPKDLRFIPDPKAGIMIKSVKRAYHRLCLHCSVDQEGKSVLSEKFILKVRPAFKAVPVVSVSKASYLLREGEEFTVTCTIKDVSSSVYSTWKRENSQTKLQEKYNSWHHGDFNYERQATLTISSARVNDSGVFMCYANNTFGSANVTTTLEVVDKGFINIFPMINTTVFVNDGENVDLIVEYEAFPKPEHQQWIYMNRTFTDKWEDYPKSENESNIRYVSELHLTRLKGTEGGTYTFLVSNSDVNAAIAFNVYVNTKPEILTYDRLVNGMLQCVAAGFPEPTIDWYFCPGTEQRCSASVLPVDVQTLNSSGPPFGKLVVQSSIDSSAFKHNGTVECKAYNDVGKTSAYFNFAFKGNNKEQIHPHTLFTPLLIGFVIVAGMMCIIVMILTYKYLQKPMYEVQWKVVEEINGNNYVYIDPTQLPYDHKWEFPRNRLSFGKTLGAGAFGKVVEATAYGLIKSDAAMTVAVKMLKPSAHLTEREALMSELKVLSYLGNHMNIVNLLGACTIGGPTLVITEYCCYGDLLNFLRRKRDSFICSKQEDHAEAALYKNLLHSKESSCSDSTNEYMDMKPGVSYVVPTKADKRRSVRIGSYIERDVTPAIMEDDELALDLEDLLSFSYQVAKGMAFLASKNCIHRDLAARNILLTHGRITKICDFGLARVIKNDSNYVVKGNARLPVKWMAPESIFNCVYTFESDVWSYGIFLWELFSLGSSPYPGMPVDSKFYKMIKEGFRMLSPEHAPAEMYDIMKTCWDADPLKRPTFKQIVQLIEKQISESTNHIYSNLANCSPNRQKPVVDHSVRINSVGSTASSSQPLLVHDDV

[13] = target: Aurora kinase B (Homo sapiens) (UniProt Q96GD4); assay: Inhibition of Aurora B (unknown origin) using [gamma-33P]ATP assessed as residual activity at 3 uM; how it was run: as §1
[14] = target: Interleukin-1 receptor-associated kinase 1 (Homo sapiens) (UniProt P51617); assay: Inhibition of IRAK1 (unknown origin) using [gamma-33P]ATP assessed as residual activity at 3 uM; how it was run: as §2
[15] = target: Mitogen-activated protein kinase kinase kinase 20 (Homo sapiens) (UniProt Q9NYL2); assay: Inhibition of ZAK (unknown origin) using [gamma-33P]ATP assessed as residual activity at 3 uM
[16] = target: Serine/threonine-protein kinase VRK1 (Homo sapiens) (UniProt Q99986); assay: Inhibition of VRK1 (unknown origin) using [gamma-33P]ATP assessed as residual activity at 3 uM
Serine/threonine-protein kinase VRK1 (Homo sapiens), sequence (Q99986 whole entry): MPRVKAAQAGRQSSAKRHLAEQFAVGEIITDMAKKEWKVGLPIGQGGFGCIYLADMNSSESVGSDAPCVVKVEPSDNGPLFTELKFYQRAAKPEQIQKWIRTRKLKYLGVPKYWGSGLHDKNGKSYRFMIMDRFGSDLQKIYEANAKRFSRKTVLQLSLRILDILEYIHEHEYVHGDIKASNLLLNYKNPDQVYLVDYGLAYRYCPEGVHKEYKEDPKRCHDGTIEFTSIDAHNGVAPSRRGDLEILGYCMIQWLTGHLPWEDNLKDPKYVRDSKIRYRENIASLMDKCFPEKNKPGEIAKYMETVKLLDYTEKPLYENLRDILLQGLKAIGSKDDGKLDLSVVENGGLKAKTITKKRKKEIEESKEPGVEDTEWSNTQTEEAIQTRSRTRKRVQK

[17] = target: High affinity nerve growth factor receptor (Homo sapiens) (UniProt P04629); assay: Inhibition of TRKA (unknown origin) using [gamma-33P]ATP assessed as residual activity at 3 uM
[18] = target: BDNF/NT-3 growth factors receptor (Homo sapiens) (UniProt Q16620); assay: Inhibition of TRKB (unknown origin) using [gamma-33P]ATP assessed as residual activity at 3 uM
[19] = target: Ribosomal protein S6 kinase alpha-2 (Homo sapiens) (UniProt Q15349); assay: Inhibition of RSK3 (unknown origin) using [gamma-33P]ATP assessed as residual activity at 3 uM
[20] = target: Proto-oncogene tyrosine-protein kinase ROS (Homo sapiens) (UniProt P08922); assay: Inhibition of ROS (unknown origin) using [gamma-33P]ATP assessed as residual activity at 3 uM
[21] = target: Glycogen synthase kinase-3 beta (Homo sapiens) (UniProt P49841); assay: Inhibition of GSK3B (unknown origin) using [gamma-33P]ATP assessed as residual activity at 3 uM; how it was run: as §2
Glycogen synthase kinase-3 beta (Homo sapiens), sequence (P49841 whole entry, looked up): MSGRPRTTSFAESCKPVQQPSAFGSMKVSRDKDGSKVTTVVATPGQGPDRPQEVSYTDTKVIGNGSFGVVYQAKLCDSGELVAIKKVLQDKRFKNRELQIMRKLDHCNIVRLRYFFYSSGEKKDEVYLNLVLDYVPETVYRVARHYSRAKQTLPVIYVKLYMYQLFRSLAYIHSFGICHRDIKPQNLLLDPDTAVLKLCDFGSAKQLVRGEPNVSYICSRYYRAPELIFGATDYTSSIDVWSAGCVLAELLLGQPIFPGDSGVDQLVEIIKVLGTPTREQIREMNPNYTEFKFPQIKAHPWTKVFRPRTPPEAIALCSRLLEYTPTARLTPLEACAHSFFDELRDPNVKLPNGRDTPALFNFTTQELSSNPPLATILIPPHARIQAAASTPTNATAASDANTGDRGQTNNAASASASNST

[22] = target: G protein-coupled receptor kinase 4 (Homo sapiens) (UniProt P32298); assay: Inhibition of GRK4 (unknown origin) using [gamma-33P]ATP assessed as residual activity at 3 uM; how it was run: as §2
[23] = target: Tyrosine-protein kinase Fyn (Homo sapiens, UniProt P06241); assay: Inhibition of FYN (unknown origin) using [gamma-33P]ATP assessed as residual activity at 3 uM
[24] = target: Receptor-type tyrosine-protein kinase FLT3 (Homo sapiens) (UniProt P36888); assay: Inhibition of FLT3 (unknown origin) using [gamma-33P]ATP assessed as residual activity at 3 uM; how it was run: as §2
[25] = target: Fibroblast growth factor receptor 4 (Homo sapiens) (UniProt P22455); assay: Inhibition of FGFR4 (unknown origin) using [gamma-33P]ATP assessed as residual activity at 3 uM; how it was run: as §3
[26] = target: Fibroblast growth factor receptor 3 (Homo sapiens) (UniProt P22607); assay: Inhibition of FGFR3 (unknown origin) using [gamma-33P]ATP assessed as residual activity at 3 uM; how it was run: as §3
[27] = target: Tyrosine-protein kinase Fer (Homo sapiens) (UniProt P16591); assay: Inhibition of FER (unknown origin) using [gamma-33P]ATP assessed as residual activity at 3 uM; how it was run: as §3
[28] = target: Ephrin type-B receptor 1 (Homo sapiens) (UniProt P54762); assay: Inhibition of EPHB1 (unknown origin) using [gamma-33P]ATP assessed as residual activity at 3 uM; how it was run: as §3
[29] = target: Ephrin type-A receptor 8 (Homo sapiens) (UniProt P29322); assay: Inhibition of EPHA8 (unknown origin) using [gamma-33P]ATP assessed as residual activity at 3 uM; how it was run: as §3
[30] = target: Epidermal growth factor receptor (Homo sapiens) (UniProt P00533); assay: Inhibition of EGFR (unknown origin) using [gamma-33P]ATP assessed as residual activity at 3 uM; how it was run: as §3
[31] = target: Dual specificity tyrosine-phosphorylation-regulated kinase 4 (Homo sapiens) (UniProt Q9NR20); assay: Inhibition of DYRK4 (unknown origin) using [gamma-33P]ATP assessed as residual activity at 3 uM; how it was run: as §3

PAS domain-containing serine/threonine-protein kinase (Homo sapiens), sequence (Q96RG2 whole entry, the tested form may be a part): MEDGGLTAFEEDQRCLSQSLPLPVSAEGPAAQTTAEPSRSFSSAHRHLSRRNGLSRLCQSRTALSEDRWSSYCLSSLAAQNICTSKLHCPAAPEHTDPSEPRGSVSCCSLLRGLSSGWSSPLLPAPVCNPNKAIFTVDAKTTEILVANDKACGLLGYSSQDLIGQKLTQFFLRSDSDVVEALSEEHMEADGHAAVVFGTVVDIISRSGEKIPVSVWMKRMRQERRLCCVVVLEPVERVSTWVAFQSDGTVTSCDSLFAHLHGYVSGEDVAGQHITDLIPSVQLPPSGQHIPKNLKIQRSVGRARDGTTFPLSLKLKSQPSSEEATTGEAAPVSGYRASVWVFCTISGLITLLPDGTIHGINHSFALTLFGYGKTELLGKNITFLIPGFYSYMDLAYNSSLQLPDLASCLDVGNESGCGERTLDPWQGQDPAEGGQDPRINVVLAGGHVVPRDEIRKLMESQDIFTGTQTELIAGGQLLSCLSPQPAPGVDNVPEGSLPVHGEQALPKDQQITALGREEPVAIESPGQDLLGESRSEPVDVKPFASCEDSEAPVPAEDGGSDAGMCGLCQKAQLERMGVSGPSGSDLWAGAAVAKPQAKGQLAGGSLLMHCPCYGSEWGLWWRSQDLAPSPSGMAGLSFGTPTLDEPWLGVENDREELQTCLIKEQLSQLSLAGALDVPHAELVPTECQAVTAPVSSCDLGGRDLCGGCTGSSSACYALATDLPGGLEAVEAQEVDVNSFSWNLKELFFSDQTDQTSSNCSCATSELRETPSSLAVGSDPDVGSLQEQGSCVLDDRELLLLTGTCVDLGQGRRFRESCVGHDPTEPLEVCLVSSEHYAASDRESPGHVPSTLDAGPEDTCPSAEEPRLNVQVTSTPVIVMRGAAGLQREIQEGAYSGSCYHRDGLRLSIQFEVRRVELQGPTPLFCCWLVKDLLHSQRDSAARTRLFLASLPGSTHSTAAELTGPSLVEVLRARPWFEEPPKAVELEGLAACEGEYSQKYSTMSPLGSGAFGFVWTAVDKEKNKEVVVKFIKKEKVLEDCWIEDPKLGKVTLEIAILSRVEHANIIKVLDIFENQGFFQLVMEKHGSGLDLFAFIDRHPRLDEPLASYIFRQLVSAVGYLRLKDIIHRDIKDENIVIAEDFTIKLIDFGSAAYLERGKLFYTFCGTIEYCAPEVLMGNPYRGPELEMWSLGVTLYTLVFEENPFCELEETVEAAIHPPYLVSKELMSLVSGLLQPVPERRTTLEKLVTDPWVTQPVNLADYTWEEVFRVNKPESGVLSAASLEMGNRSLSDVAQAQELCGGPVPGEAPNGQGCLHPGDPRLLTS

Activity [1]: 95% | Activity [2]: 100% | Activity [3]: 87% | Activity [4]: 98% | Activity [5]: 76% | Activity [6]: 90% | Activity [7]: 96% | Activity [8]: 65% | Activity [9]: 93% | Activity [10]: 52% | Activity [11]: 98% | Activity [12]: 36% | Activity [13]: 86% | Activity [14]: 102% | Activity [15]: 96% | Activity [16]: 81% | Activity [17]: 88% | Activity [18]: 101% | Activity [19]: 97% | Activity [20]: 95% | Activity [21]: 103% | Activity [22]: 94% | Activity [23]: 39% | Activity [24]: 53% | Activity [25]: 87% | Activity [26]: 91% | Activity [27]: 96% | Activity [28]: 80% | Activity [29]: 95% | Activity [30]: 97% | Activity [31]: 103%
Compound: CCc1ccc(-c2ccc3c(c2)-c2[nH]ncc2S(=O)(=O)N3C)cc1
